Laboratory results from ChEMBL document CHEMBL1255417, “Correlation between in vitro activity of posaconazole and in vivo efficacy against Rhizopus oryzae infection in mice” (Antimicrob Agents Chemother, 2010).
Converted amounts (≈) assume the structure as drawn. The source made the active and inactive calls. The calls are words filed in the database; no cut-off is given here.

Experiments:
Rhizopus arrhizus [1] = assay: Antifungal activity against drug-susceptible Rhizopus oryzae UTHSC 05-1679 at 5 ug by disk diffusion assay; assay type: functional; conditions: read-out: DIZ
Procedure, shortened: (§1)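 Neo-Sensitabs tablet diffusion on Mueller-Hinton agar, following guidelines for molds; 9 mm tablets containing 5 µg posaconazole; inhibition zone diameter measured in mm; zone breakpoints applied at 24 h.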

Rhizopus arrhizus [2] = assay: Antifungal activity against drug-intermediate Rhizopus oryzae UTHSC 03-3165 at 5 ug by disk diffusion assay; assay type: functional; conditions: read-out: DIZ
Procedure, shortened: (§2)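 Neo-Sensitabs tablet diffusion on Mueller-Hinton agar, following the guidelines for molds. Tablets were 9 mm in diameter and held 5 µg of drug. The read-out was inhibition zone diameter in mm.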

Rhizopus arrhizus [3] = assay: Antifungal activity against drug-susceptible Rhizopus oryzae UTHSC 04-1613 after 24 to 48 hrs; assay type: functional
Procedure, shortened: (§3)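 Minimum fungicidal concentration: 20 µl from each microdilution well showing complete inhibition (optically clear) plated on potato dextrose agar, incubated 35°C for 24 to 48 h; MFC taken as lowest drug concentration giving no growth.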

Rhizopus arrhizus [4] = assay: Antifungal activity against drug-susceptible Rhizopus oryzae UTHSC 05-2975 at 5 ug by disk diffusion assay; assay type: functional; conditions: read-out: DIZ
Procedure, shortened: (§4)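 Neo-Sensitabs tablet diffusion on Mueller-Hinton agar, run per the mould guidelines. Tablets are 9 mm in diameter and carry 5 ug posaconazole. The read-out is the inhibition zone diameter in mm.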

Rhizopus arrhizus [5] = assay: Antifungal activity against drug-susceptible Rhizopus oryzae UTHSC 06-4133 after 24 to 48 hrs; assay type: functional
Procedure, shortened: (§5)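 Minimum fungicidal concentration taken from the broth microdilution plates. From each well with complete inhibition (optically clear), 20 ul is plated on potato dextrose agar. Plates are incubated at 35°C for 24 to 48 h. The MFC is the lowest drug concentration giving no growth.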

Rhizopus arrhizus [6] = assay: Antifungal activity against drug-intermediate Rhizopus oryzae UTHSC 05-3032 infected in OF1 mouse assessed as reduction in kidney fungal load at 10-30 mg/kg, po bid treated 24 hrs after fungal infection; assay type: functional, organism-based
Procedure, shortened: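 Tissue burden in immunosuppressed male OF1 mice, using cyclophosphamide 200 mg/kg i.p. plus 5-fluorouracil 150 mg/kg i.v. on day −1. Mice received 2 × 10^4 CFU i.v. by tail vein, then oral gavage at 10, 20 or 30 mg/kg BID from 24 h post-challenge, with ceftazidime cover; untreated controls. Groups of 10 were killed on day 4. Kidneys and brains were homogenized in 2 ml saline, serially diluted 10-fold, plated on PDA and counted after 24 h at 35°C.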

Rhizopus arrhizus [7] = assay: Antifungal activity against drug-susceptible Rhizopus oryzae UTHSC 03-511 after 24 to 48 hrs; assay type: functional; procedure, shortened: as §3
Rhizopus arrhizus [8] = assay: Antifungal activity against drug-intermediate Rhizopus oryzae UTHSC 04-3109 after 24 to 48 hrs; assay type: functional
Serum = assay: Drug level in human serum at 400 mg, po bid; assay type: ADME, organism-based; conditions: in vivo
Rhizopus arrhizus [9] = assay: Antifungal activity against drug-susceptible Rhizopus oryzae UTHSC 03-3110 after 24 to 48 hrs; assay type: functional; procedure, shortened: as §3
Rhizopus arrhizus [10] = assay: Antifungal activity against drug-susceptible Rhizopus oryzae UTHSC 06-1080 after 24 to 48 hrs; assay type: functional; procedure, shortened: as §5
Rhizopus arrhizus [11] = assay: Antifungal activity against drug-susceptible Rhizopus oryzae UTHSC 05-3580 at 5 ug by disk diffusion assay; assay type: functional; conditions: read-out: DIZ; procedure, shortened: as §4
Rhizopus arrhizus [12] = assay: Antifungal activity against drug-susceptible Rhizopus oryzae UTHSC 05-2447 by broth microdilution method; assay type: functional
Procedure, shortened: (§6)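 CLSI broth microdilution for filamentous fungi (M38-A2); MIC recorded in µg/ml against clinical isolates; breakpoints applied at 24 h.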

Rhizopus arrhizus [13] = assay: Antifungal activity against drug-susceptible Rhizopus oryzae UTHSC 06-89 by broth microdilution method; assay type: functional
Rhizopus arrhizus [14] = assay: Antifungal activity against drug-susceptible Rhizopus oryzae UTHSC 05-1679 by broth microdilution method; assay type: functional; procedure, shortened: as §6
Rhizopus arrhizus [15] = assay: Antifungal activity against drug-susceptible Rhizopus oryzae UTHSC 03-547 at 5 ug by disk diffusion assay; assay type: functional; conditions: read-out: DIZ; procedure, shortened: as §1
Rhizopus arrhizus [16] = assay: Antifungal activity against drug-susceptible Rhizopus oryzae UTHSC 04-2459 after 24 to 48 hrs; assay type: functional; procedure, shortened: as §3
Rhizopus arrhizus [17] = assay: Antifungal activity against drug-susceptible Rhizopus oryzae UTHSC 06-434 by broth microdilution method; assay type: functional
Procedure, shortened: (§7)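 Posaconazole MIC in ug/ml, determined by broth microdilution following the CLSI guidelines for moulds (M38-A2).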

Rhizopus arrhizus [18] = assay: Antifungal activity against drug-susceptible Rhizopus oryzae UTHSC 03-1826 after 24 to 48 hrs; assay type: functional
Rhizopus arrhizus [19] = assay: Antifungal activity against drug-susceptible Rhizopus oryzae UTHSC 06-1301 at 5 ug by disk diffusion assay; assay type: functional; conditions: read-out: DIZ; procedure, shortened: as §4
Rhizopus arrhizus [20] = assay: Antifungal activity against drug-susceptible Rhizopus oryzae UTHSC 03-547 after 24 to 48 hrs; assay type: functional; procedure, shortened: as §3
Rhizopus arrhizus [21] = assay: Antifungal activity against drug-susceptible Rhizopus oryzae UTHSC 02-2882 after 24 to 48 hrs; assay type: functional
Rhizopus arrhizus [22] = assay: Antifungal activity against drug-susceptible Rhizopus oryzae UTHSC 05-1817 by broth microdilution method; assay type: functional; procedure, shortened: as §6
Rhizopus arrhizus [23] = assay: Antifungal activity against drug-susceptible Rhizopus oryzae UTHSC 2868 at 5 ug by disk diffusion assay; assay type: functional; conditions: read-out: DIZ
Rhizopus arrhizus [24] = assay: Antifungal activity against drug-intermediate Rhizopus oryzae UTHSC 03-285 at 5 ug by disk diffusion assay; assay type: functional; conditions: read-out: DIZ; procedure, shortened: as §2
Rhizopus arrhizus [25] = assay: Antifungal activity against drug-susceptible Rhizopus oryzae UTHSC 04-2459 by broth microdilution method; assay type: functional; procedure, shortened: as §6
Rhizopus arrhizus [26] = assay: Antifungal activity against drug-susceptible Rhizopus oryzae UTHSC 06-2374 at 5 ug by disk diffusion assay; assay type: functional; conditions: read-out: DIZ; procedure, shortened: as §4
Rhizopus arrhizus [27] = assay: Antifungal activity against drug-susceptible Rhizopus oryzae UTHSC 03-2970 by broth microdilution method; assay type: functional
Procedure, shortened: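 Broth microdilution MIC in µg/ml, run per the CLSI (formerly NCCLS) guideline for filamentous fungi, M38-A2.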

Rhizopus arrhizus [28] = assay: Antifungal activity against drug-susceptible Rhizopus oryzae UTHSC 06-4152 by broth microdilution method; assay type: functional; procedure, shortened: as §7
Rhizopus arrhizus [29] = assay: Antifungal activity against drug-susceptible Rhizopus oryzae UTHSC 05-2447 after 24 to 48 hrs; assay type: functional; procedure, shortened: as §3
Rhizopus arrhizus [30] = assay: Antifungal activity against drug-susceptible Rhizopus oryzae UTHSC 06-1301 by broth microdilution method; assay type: functional; procedure, shortened: as §7
Rhizopus arrhizus [31] = assay: Antifungal activity against drug-susceptible Rhizopus oryzae UTHSC 06-3827 after 24 to 48 hrs; assay type: functional; procedure, shortened: as §5
Rhizopus arrhizus [32] = assay: Antifungal activity against drug-intermediate Rhizopus oryzae UTHSC 07-365 at 5 ug by disk diffusion assay; assay type: functional; conditions: UTHSC 07-365, read-out: DIZ; procedure, shortened: as §2
Rhizopus arrhizus [33] = assay: Antifungal activity against drug-susceptible Rhizopus oryzae UTHSC 03-2970 after 24 to 48 hrs; assay type: functional
Rhizopus arrhizus [34] = assay: Antifungal activity against drug-susceptible Rhizopus oryzae UTHSC 04-278 at 5 ug by disk diffusion assay; assay type: functional; conditions: read-out: DIZ; procedure, shortened: as §1
Rhizopus arrhizus [35] = assay: Antifungal activity against drug-susceptible Rhizopus oryzae UTHSC 03-2970 at 5 ug by disk diffusion assay; assay type: functional; conditions: read-out: DIZ; procedure, shortened: as §2
Rhizopus arrhizus [36] = assay: Antifungal activity against drug-intermediate Rhizopus oryzae UTHSC 04-3109 at 5 ug by disk diffusion assay; assay type: functional; conditions: read-out: DIZ; procedure, shortened: as §2
Rhizopus arrhizus [37] = assay: Antifungal activity against drug-susceptible Rhizopus oryzae UTHSC 02-439 after 24 to 48 hrs; assay type: functional
Rhizopus arrhizus [38] = assay: Antifungal activity against drug-susceptible Rhizopus oryzae UTHSC 03-3110 by broth microdilution method; assay type: functional; procedure, shortened: as §6
Rhizopus arrhizus [39] = assay: Antifungal activity against drug-susceptible Rhizopus oryzae UTHSC 05-197 at 5 ug by disk diffusion assay; assay type: functional; conditions: read-out: DIZ; procedure, shortened: as §1
Rhizopus arrhizus [40] = assay: Antifungal activity against drug-intermediate Rhizopus oryzae UTHSC 05-114 at 5 ug by disk diffusion assay; assay type: functional; conditions: read-out: DIZ; procedure, shortened: as §2

SMILES: CC[C@@H]([C@H](C)O)n1ncn(-c2ccc(N3CCN(c4ccc(OC[C@@H]5CO[C@@](Cn6cncn6)(c6ccc(F)cc6F)C5)cc4)CC3)cc2)c1=O [POSACONAZOLE]
- zone of inhibition at 5 µg/disc (Rhizopus arrhizus [1]): 18 mm
- zone of inhibition at 5 µg/disc (Rhizopus arrhizus [2]): 16 mm
- MFC (Rhizopus arrhizus [3]): 0.5 µg/mL (≈ 0.713 µM)
- zone of inhibition at 5 µg/disc (Rhizopus arrhizus [4]): 20 mm
- MFC (Rhizopus arrhizus [5]): 1 µg/mL (≈ 1.43 µM)
- Activity (Rhizopus arrhizus [6]): inactive
- MFC (Rhizopus arrhizus [7]): 1 µg/mL (≈ 1.43 µM)
- MFC (Rhizopus arrhizus [8]): > 16 µg/mL
- Drug uptake (Serum): < 1 µg/mL
- MFC (Rhizopus arrhizus [9]): 1 µg/mL (≈ 1.43 µM)
- MFC (Rhizopus arrhizus [10]): > 16 µg/mL
- zone of inhibition at 5 µg/disc (Rhizopus arrhizus [11]): 25 mm
- MIC (Rhizopus arrhizus [12]): 1 µg/mL (≈ 1.43 µM)
- MIC (Rhizopus arrhizus [13]): 0.25 µg/mL (≈ 0.357 µM)
- MIC (Rhizopus arrhizus [14]): 0.5 µg/mL (≈ 0.713 µM)
- zone of inhibition at 5 µg/disc (Rhizopus arrhizus [15]): 25 mm
- MFC (Rhizopus arrhizus [16]): 0.5 µg/mL (≈ 0.713 µM)
- MIC (Rhizopus arrhizus [17]): 1 µg/mL (≈ 1.43 µM)
- MFC (Rhizopus arrhizus [18]): 0.5 µg/mL (≈ 0.713 µM)
- zone of inhibition at 5 µg/disc (Rhizopus arrhizus [19]): 25 mm
- MFC (Rhizopus arrhizus [20]): 0.5 µg/mL (≈ 0.713 µM)
- MFC (Rhizopus arrhizus [21]): 0.5 µg/mL (≈ 0.713 µM)
- MIC (Rhizopus arrhizus [22]): 0.25 µg/mL (≈ 0.357 µM)
- zone of inhibition at 5 µg/disc (Rhizopus arrhizus [23]): 19 mm
- zone of inhibition at 5 µg/disc (Rhizopus arrhizus [24]): 15 mm
- MIC (Rhizopus arrhizus [25]): 1 µg/mL (≈ 1.43 µM)
- zone of inhibition at 5 µg/disc (Rhizopus arrhizus [26]): 23 mm
- MIC (Rhizopus arrhizus [27]): 1 µg/mL (≈ 1.43 µM)
- MIC (Rhizopus arrhizus [28]): 0.25 µg/mL (≈ 0.357 µM)
- MFC (Rhizopus arrhizus [29]): 1 µg/mL (≈ 1.43 µM)
- MIC (Rhizopus arrhizus [30]): 0.5 µg/mL (≈ 0.713 µM)
- MFC (Rhizopus arrhizus [31]): 16 µg/mL (≈ 22.8 µM)
- zone of inhibition at 5 µg/disc (Rhizopus arrhizus [32]): 15 mm
- MFC (Rhizopus arrhizus [33]): 4 µg/mL (≈ 5.71 µM)
- zone of inhibition at 5 µg/disc (Rhizopus arrhizus [34]): 18 mm
- zone of inhibition at 5 µg/disc (Rhizopus arrhizus [35]): 20 mm
- zone of inhibition at 5 µg/disc (Rhizopus arrhizus [36]): 14 mm
- MFC (Rhizopus arrhizus [37]): 0.5 µg/mL (≈ 0.713 µM)
- MIC (Rhizopus arrhizus [38]): 1 µg/mL (≈ 1.43 µM)
- zone of inhibition at 5 µg/disc (Rhizopus arrhizus [39]): 21 mm
- zone of inhibition at 5 µg/disc (Rhizopus arrhizus [40]): 15 mm
